These results are taken from ChEMBL document CHEMBL1153856, “Synthesis and spectral characterization of a new class of N-(N-methylpiperazinoacetyl)-2,6-diarylpiperidin-4-ones: antimicrobial, analgesic and antipyretic studies” (2009).

What all share (format): functional
The test system of assay [1] is Rattus norvegicus. Put plainly: Antipyretic activity against brewer's yeast-induced hyperthermia in Wistar rat assessed as change in rectal temperature at 30 mg/kg, po after 30 mins. The method in brief: (§1)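 Wistar rats of both sexes, 200–250 g, received brewer's yeast in normal saline sc. Rectal temperature was taken with a digital thermometer (precision 0.1 °C). At 18 h, rats whose temperature had risen 0.3–0.5 °C were selected. Test compounds (30 or 60 mg/kg) or indomethacin (5 mg/kg) were given orally in 1% CMC; controls received vehicle only. Temperature was measured at 30, 60, 90, 120 and 150 min, mean ± SEM.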

The test system of assay [2] is Rattus norvegicus. The assay can be described thus: Antipyretic activity against brewer's yeast-induced hyperthermia in Wistar rat assessed as change in rectal temperature at 30 mg/kg, po after 150 mins. The method in brief:
as §1

For assay [3], the system named is Rattus norvegicus. The assay can be described thus: Antipyretic activity against brewer's yeast-induced hyperthermia in Wistar rat assessed as change in rectal temperature at 30 mg/kg, po after 120 mins. The method in brief: as §1
For assay [4], the system named is Rattus norvegicus. Put plainly: Antipyretic activity against brewer's yeast-induced hyperthermia in Wistar rat assessed as change in rectal temperature at 60 mg/kg, po after 60 mins. The gist of the method: as §1
The subject of assay [5] is Mus musculus. Put plainly: Analgesic activity in albino mouse assessed as inhibition of acetic acid-induced writhing response at 60 mg/kg, po administered 1 hr prior to acetic acid challenge relative to control. The gist of the method: (§2)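 Albino mice of both sexes, 20–25 g, n = 6 per group. Doses of 30, 60 or 90 mg/kg were given orally as suspensions in 1% sodium CMC. 1 h later, 1% acetic acid in normal saline (10 mL/kg) was injected ip. Complete extension of either hind limb counted as a writhe. Counting started 5 min after injection and ran 30 min. Results are % inhibition = [1 − T/C] × 100 versus vehicle controls, mean ± SEM.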
On the technique in general: In writhing tests, fewer writhes than in controls are read as antinociception.

For assay [6], the system named is Rattus norvegicus. Put plainly: Antipyretic activity against brewer's yeast-induced hyperthermia in Wistar rat assessed as change in rectal temperature at 60 mg/kg, po after 30 mins. The method in brief: as §1
In another assay the test system is Pseudomonas aeruginosa. Put plainly: Antimicrobial activity against Pseudomonas aeruginosa after 24 hrs by twofold serial dilution method. The method in brief: (§3)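 Twofold serial broth dilution in nutrient broth at pH 7.4 ± 0.2. Compound stocks were 1 mg/mL in DMSO, diluted 1:5 into seeded broth, then six serial dilutions. Inocula came from 24 h nutrient-agar cultures, final 10⁵ cfu/mL. Incubation was 37 ± 1 °C for 24 h, with growth and solvent controls. MIC was read visually; ciprofloxacin was the standard.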

The subject of assay [7] is Rattus norvegicus. The assay can be described thus: Antipyretic activity against brewer's yeast-induced hyperthermia in Wistar rat assessed as change in rectal temperature at 60 mg/kg, po after 90 mins. The method in brief:
as §1

Assay [8] has as its system Rattus norvegicus. The assay can be described thus: Antipyretic activity against brewer's yeast-induced hyperthermia in Wistar rat assessed as change in rectal temperature at 30 mg/kg, po after 90 mins. The method in brief:
as §1

The test system of the next assay is Aspergillus flavus. The assay can be described thus: Antimicrobial activity against Aspergillus flavus after 72 to 96 hrs by twofold serial dilution method. The gist of the method:
(§4)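 Twofold serial broth dilution in Sabouraud dextrose broth at pH 5.6. Spores came from 1–7-day Sabouraud agar slants, final inoculum 1.1–1.5 × 10² cfu/mL. Compound stocks were 1 mg/mL in DMSO, diluted 1:5 into seeded broth, then six serial dilutions. Incubation was 28 ± 1 °C for 72–96 h, with growth and solvent controls. MIC was read visually; amphotericin B was the standard.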

Assay [9] deals with Salmonella enterica subsp. enterica serovar Typhi str. CT18. Put plainly: Antimicrobial activity against Salmonella typhi after 24 hrs by twofold serial dilution method. The method in brief: as §3
The test system of the next assay is Rhizopus. The assay can be described thus: Antimicrobial activity against Rhizopus sp. after 72 to 96 hrs by twofold serial dilution method. The method in brief:
as §4

For the next assay, the system named is Staphylococcus aureus. Put plainly: Antimicrobial activity against Staphylococcus aureus after 24 hrs by twofold serial dilution method. The gist of the method: as §3
Assay [10] relates to Mus musculus. The assay can be described thus: Analgesic activity in albino mouse assessed as inhibition of acetic acid-induced writhing response at 30 mg/kg, po administered 1 hr prior to acetic acid challenge relative to control. The gist of the method:
as §2

Assay [11] deals with Mus musculus. Put plainly: Analgesic activity in albino mouse assessed as inhibition of acetic acid-induced writhing response at 90 mg/kg, po administered 1 hr prior to acetic acid challenge relative to control. The gist of the method: as §2
The test system of assay [12] is Rattus norvegicus. Put plainly: Antipyretic activity against brewer's yeast-induced hyperthermia in Wistar rat assessed as change in rectal temperature at 60 mg/kg, po after 150 mins. The method in brief:
as §1

Assay [13] deals with Rattus norvegicus. The assay can be described thus: Antipyretic activity against brewer's yeast-induced hyperthermia in Wistar rat assessed as change in rectal temperature at 30 mg/kg, po after 60 mins. The gist of the method:
as §1

The subject of a further assay is Aspergillus niger. Put plainly: Antimicrobial activity against Aspergillus niger after 72 to 96 hrs by twofold serial dilution method. The method in brief: as §4
For the next assay, the system named is Escherichia coli. The assay can be described thus: Antimicrobial activity against Escherichia coli after 24 hrs by twofold serial dilution method. The gist of the method: as §3
Another assay relates to Klebsiella pneumoniae. The assay can be described thus: Antimicrobial activity against Klebsiella pneumoniae after 24 hrs by twofold serial dilution method. The method in brief:
as §3

Another assay relates to Candida albicans. Put plainly: Antimicrobial activity against Candida albicans after 72 to 96 hrs by twofold serial dilution method. The method in brief:
as §4

Assay [14] concerns Rattus norvegicus. The assay can be described thus: Antipyretic activity against brewer's yeast-induced hyperthermia in Wistar rat assessed as change in rectal temperature at 60 mg/kg, po after 120 mins. The method in brief:
as §1

In assay [15] the test system is Rattus norvegicus. The assay can be described thus: Antipyretic activity against brewer's yeast-induced hyperthermia in Wistar rat assessed as change in rectal temperature at 5 mg/kg, po after 150 mins. The method in brief: as §1
Assay [16] has as its system Rattus norvegicus. The assay can be described thus: Antipyretic activity against brewer's yeast-induced hyperthermia in Wistar rat assessed as change in rectal temperature at 5 mg/kg, po after 120 mins. The gist of the method:
as §1

The subject of assay [17] is Rattus norvegicus. Put plainly: Antipyretic activity against brewer's yeast-induced hyperthermia in Wistar rat assessed as change in rectal temperature at 5 mg/kg, po after 60 mins. The gist of the method: as §1
Assay [18] deals with Rattus norvegicus. The assay can be described thus: Antipyretic activity against brewer's yeast-induced hyperthermia in Wistar rat assessed as change in rectal temperature at 5 mg/kg, po after 90 mins. The gist of the method:
as §1

The test system of assay [19] is Rattus norvegicus. Put plainly: Antipyretic activity against brewer's yeast-induced hyperthermia in Wistar rat assessed as change in rectal temperature at 5 mg/kg, po after 30 mins. The method in brief: as §1

As a reminder, the inhibition in vivo is the percentage by which the read-out fell short of the control. For orientation: MIC means the least concentration at which growth counts as inhibited. Lower therefore signals greater potency.

Molecules are shown by their SMILES. Converted amounts (≈) assume the structure as drawn.

As to `CC(C)C1C(=O)CC(c2ccccc2)N(C(=O)CN2CCN(C)CC2)C1c1ccccc1` (stereo unspecified), the Activity in the assay on Rattus norvegicus [1] was 38.15 °C; with Rattus norvegicus [2] it was 38.9 °C; in the assay on Rattus norvegicus [3] it was 38.96 °C; in the assay on Rattus norvegicus [4], 38.01 °C; in the assay on Rattus norvegicus [6], 38.05 °C; in the assay with Rattus norvegicus [7], 38.95 °C. For the same molecule, the Activity amounted to 38.01 °C in the assay on Rattus norvegicus [8], 38.75 °C in the assay with Rattus norvegicus [12], 38.1 °C in the assay on Rattus norvegicus [13] and 38.9 °C in the assay with Rattus norvegicus [14]. In addition, in the assay with Mus musculus [5], the inhibition in vivo at 60 mg/kg was 18.1%. Besides, the MIC is 100 µg/mL (≈ 231 µM) in the assay with Pseudomonas aeruginosa; 100 µg/mL (≈ 231 µM) against Aspergillus flavus; 50 µg/mL (≈ 115 µM) in assay [9]; 50 µg/mL (≈ 115 µM) in the assay with Rhizopus; 200 µg/mL (≈ 461 µM) with Staphylococcus aureus; 100 µg/mL (≈ 231 µM) against Aspergillus niger. The MIC with Escherichia coli stood at 100 µg/mL (≈ 231 µM); in the assay with Klebsiella pneumoniae it was 200 µg/mL (≈ 461 µM); in the assay on Candida albicans, 200 µg/mL (≈ 461 µM). Besides, in the assay on Mus musculus [10], the inhibition in vivo at 30 mg/kg came out at 5.6%. In addition, the inhibition in vivo at 90 mg/kg in the assay with Mus musculus [11] is 2.2%.

Consider `COc1ccc(C2C(C)C(=O)C(C)C(c3ccc(OC)cc3)N2C(=O)CN2CCN(C)CC2)cc1` (stereo unspecified), for which the Activity came out at 38.1 °C with Rattus norvegicus [1]; 37.7 °C with Rattus norvegicus [2]; 37.8 °C in the assay with Rattus norvegicus [3]; 38.95 °C with Rattus norvegicus [4]; 38.01 °C in the assay on Rattus norvegicus [6]; 37.9 °C with Rattus norvegicus [7]. For the same molecule, the Activity in the assay on Rattus norvegicus [8] stood at 37.95 °C; with Rattus norvegicus [12], 37.6 °C; in the assay with Rattus norvegicus [13], 38.01 °C; in the assay with Rattus norvegicus [14], 37.85 °C. In addition, the inhibition in vivo at 60 mg/kg with Mus musculus [5] was found to be 59.1%. Further, the MIC in the assay with Pseudomonas aeruginosa is 50 µg/mL (≈ 104 µM); in the assay with Aspergillus flavus, 12.5 µg/mL (≈ 26.1 µM); in assay [9] it was 100 µg/mL (≈ 208 µM); with Rhizopus, 25 µg/mL (≈ 52.1 µM); in the assay on Staphylococcus aureus, 12.5 µg/mL (≈ 26.1 µM); against Aspergillus niger, 25 µg/mL (≈ 52.1 µM). Also, the MIC turned out to be 25 µg/mL (≈ 52.1 µM) in the assay with Escherichia coli, 25 µg/mL (≈ 52.1 µM) with Klebsiella pneumoniae and 6.25 µg/mL (≈ 13 µM) in the assay with Candida albicans. The inhibition in vivo at 30 mg/kg with Mus musculus [10] turned out to be 46.2%. In addition, in the assay on Mus musculus [11], the inhibition in vivo at 90 mg/kg turned out to be 38.7%.

As to `CC1C(=O)CC(c2ccccc2)N(C(=O)CN2CCN(C)CC2)C1c1ccccc1` (stereo unspecified), the Activity was 38.25 °C in the assay on Rattus norvegicus [1]; 38.01 °C with Rattus norvegicus [2]; 38.03 °C in the assay on Rattus norvegicus [3]; 38.1 °C in the assay with Rattus norvegicus [4]; 38.2 °C in the assay with Rattus norvegicus [6]; 38.02 °C in the assay with Rattus norvegicus [7]. For the same molecule, the Activity with Rattus norvegicus [8] was found to be 38.1 °C; in the assay on Rattus norvegicus [12] it was 38.95 °C; with Rattus norvegicus [13] it was 38.2 °C; with Rattus norvegicus [14] it was 38.01 °C. Besides, the inhibition in vivo at 60 mg/kg in the assay on Mus musculus [5] was found to be 15.6%. Also, the minimum inhibitory concentration (MIC) with Pseudomonas aeruginosa was greater than 200 µg/mL; against Aspergillus flavus, 100 µg/mL (≈ 247 µM); in assay [9], 200 µg/mL (≈ 493 µM); against Rhizopus, greater than 200 µg/mL; in the assay with Staphylococcus aureus it was greater than 200 µg/mL; against Aspergillus niger it was 100 µg/mL (≈ 247 µM). For the same molecule, the MIC is 100 µg/mL (≈ 247 µM) against Escherichia coli, 200 µg/mL (≈ 493 µM) in the assay on Klebsiella pneumoniae and greater than 200 µg/mL against Candida albicans. For the same molecule, in the assay on Mus musculus [10], the inhibition in vivo at 30 mg/kg came out at 6.3%. The inhibition in vivo at 90 mg/kg in the assay on Mus musculus [11] turned out to be 17.7%.

Turning to `COc1ccc2c(c1)c(CC(=O)O)c(C)n2C(=O)c1ccc(Cl)cc1` [INDOMETHACIN], the Activity in the assay with Rattus norvegicus [15] was found to be 37.5 °C; with Rattus norvegicus [16] it was 37.7 °C; in the assay with Rattus norvegicus [17] it was 37.9 °C; with Rattus norvegicus [18], 37.8 °C; with Rattus norvegicus [19], 38.1 °C.
